Values after ≈ are worked out from the molar mass of the structure shown. Active and inactive are the calls of the source. The rule behind the calls is not given here.
Experiments:
[1] = test system: Enterococcus faecalis; assay: Antibacterial activity against Enterococcus faecalis ATCC 29212 after 16 hrs by broth microdilution method; assay type: functional; conditions: ATCC 29212, 16 h
Method in brief: (§1)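 Broth microdilution MIC with the inoculum standardized to about 5 × 10^5 CFU/mL. Plates were incubated 16 h at 37 °C. MIC was taken as the lowest concentration with no visible bacterial growth. Each experiment was run three times.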

[2] = test system: Pseudomonas aeruginosa; assay: Antibacterial activity against Pseudomonas aeruginosa ATCC 15442 after 16 hrs by broth microdilution method; assay type: functional; conditions: ATCC 15442, 16 h; method in brief: as §1
[3] = test system: BEAS-2B; assay: Cytotoxicity against human BEAS2B cells assessed as reduction in cell viability at 0.064 to 40 uM after 48 hrs by MTS assay; assay type: cell-based
Method in brief: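 BEAS-2B cells grown in RPMI-1640 or DMEM with 10% FBS at 37 °C under 5% CO2. Seeded at 1 × 10^5 cells/mL and left to adhere 12 h. Exposed to compound at various concentrations in triplicate for 48 h, with cisplatin and paclitaxel as positive controls. MTS was added for 4 h, then cells were lysed in SDS/DMF and OD read at 490 nm. IC50 by Reed–Muench.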

[4] = test system: Escherichia coli; assay: Antibacterial activity against ESBL-producing Escherichia coli ATCC 35218 after 16 hrs by broth microdilution method; assay type: functional; conditions: ATCC 35218, 16 h; method in brief: as §1
[5] = test system: Staphylococcus aureus; assay: Antibacterial activity against methicillin-resistant Staphylococcus aureus ATCC 43300 after 16 hrs by broth microdilution method; assay type: functional; conditions: ATCC 43300, 16 h
[6] = test system: Escherichia coli; assay: Bacteriostatic activity against ESBL-producing Escherichia coli ATCC 35218 after 2 to 24 hrs by time kill assay; assay type: functional, organism-based
Method in brief: (§2)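 Overnight MHB culture was diluted into fresh MHB at 5 × 10^5 CFU/mL. Tubes got varied compound concentrations, with untreated inoculated medium as control, and were shaken at 37 °C. At 2, 4, 6, 8, 12 and 24 h, samples were serially diluted, plated on tryptic soy agar and incubated overnight at 37 °C, then colonies were counted. Done at least three times, mean/SD.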

[7] = test system: Klebsiella pneumoniae; assay: Antibacterial activity against Klebsiella pneumoniae ATCC 700603 after 16 hrs by broth microdilution method; assay type: functional; conditions: Klebsiella pneumoniae, 700603, 16 h; method in brief: as §1
[8] = test system: Escherichia coli; assay: Bactericidal activity against ESBL-producing Escherichia coli ATCC 35218 after 2 to 24 hrs by time kill assay; assay type: functional, organism-based; method in brief: as §2

Row | Compound | MIC [1] [µg/mL] | MIC [2] [µg/mL] | Activity [3] | MIC [4] [µg/mL] | MIC [5] [µg/mL] | Activity [6] | MIC [7] [µg/mL] | Activity [8]
1 | O=C(N[C@H](CO)[C@H](O)c1ccc([N+](=O)[O-])cc1)C(Cl)Cl [CHLORAMPHENICOL] | 16 (≈ 49.5 µM) |  |  |  |  |  |  | 
2 | C=C1[C@H]2C(=O)[C@@]3(C)C[C@]4(CC[C@H]5C(C)(C)C(=O)C=C[C@]5(C)[C@H]24)[C@@]12COC(=O)[C@@H]2[C@H]3O | 32 (≈ 78 µM) | 8 (≈ 19.5 µM) | Non-Toxic | 2 (≈ 4.87 µM) | 32 (≈ 78 µM) | Active | 32 (≈ 78 µM) | 
3 | CO/N=C(\C(=O)N[C@@H]1C(=O)N2C(C(=O)O)=C(CSc3nc(=O)c(O)nn3C)CS[C@H]12)c1csc(N)n1 [CEFTRIAXONE] |  | 1 (≈ 1.8 µM) |  |  |  |  | 1 (≈ 1.8 µM) | 
4 | CC1(C)C(=O)C=C[C@@]2(C)[C@H]1CC[C@@]13C[C@@]4(C)C=C5C(=O)OC[C@]51[C@@]1(CO1)[C@@H](C4=O)[C@@H]23 | > 128 | 64 (≈ 157 µM) |  | 32 (≈ 78.3 µM) | > 128 |  | > 128 | 
5 | CCC[C@H](O)[C@H](O)C[C@H]1OCc2c(OC)cccc21 | 32 (≈ 120 µM) | 4 (≈ 15 µM) | Non-Toxic | 4 (≈ 15 µM) | 32 (≈ 120 µM) |  | 16 (≈ 60.1 µM) | Active
6 | COc1cccc(/C=C/[C@@H](O)[C@@H](O)[C@H]2O[C@@H]2C)c1CO | > 128 | 32 (≈ 114 µM) |  | 32 (≈ 114 µM) | 64 (≈ 228 µM) |  | > 128 | 
7 | C=C1[C@H]2C(=O)[C@]3(C)C=C4C(=O)OC[C@]14[C@@]1(CC[C@H]4C(C)(C)C(=O)C=C[C@]4(C)[C@H]21)C3 | > 128 | 32 (≈ 81.5 µM) |  | 32 (≈ 81.5 µM) | 64 (≈ 163 µM) |  | 64 (≈ 163 µM) | 
8 | NCC[C@H](O)C(=O)N[C@@H]1C[C@H](N)[C@@H](O[C@H]2O[C@H](CN)[C@@H](O)[C@H](O)[C@H]2O)[C@H](O)[C@H]1O[C@H]1O[C@H](CO)[C@@H](O)[C@H](N)[C@H]1O [AMIKACIN] |  |  |  | 2 (≈ 3.42 µM) |  |  |  | 
9 | COc1cccc2c1CO[C@@H]2C[C@@H](O)[C@@H](O)[C@H]1O[C@@H]1C | > 128 | > 128 |  | > 128 | > 128 |  | > 128 | 
10 | C=C1[C@H]2C(=O)[C@]3(C)C=C4C(=O)OC[C@]14[C@@]1(CC[C@H]4C(C)(C)C(=O)C=C[C@]4(C)[C@]21O)C3 | > 128 | > 128 |  | 64 (≈ 157 µM) | > 128 |  | > 128 | 
11 | CCC[C@H](O)[C@H](O)C[C@H]1OCc2cccc(OC)c21 | 32 (≈ 120 µM) | 32 (≈ 120 µM) |  | 8 (≈ 30 µM) | > 128 |  | > 128 | 

Source: ChEMBL document CHEMBL4130437, “Bioassay-Guided Isolation of Antibacterial Metabolites from Emericella sp. TJ29” (J Nat Prod, 2017)
